The values below come from ChEMBL document CHEMBL3085751, “Synthesis of some new pyrazole-based 1,3-thiazoles and 1,3,4-thiadiazoles as anticancer agents” (Eur J Med Chem, 2013).

Holding throughout (format): functional, cell-based
For one test, the system named is A549. Nature of the test: Cytotoxicity against human A549 cells after 72 hrs by SRB assay. Particulars: A549, 72 h. Put shortly:
(§1)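 Cells kept as monolayers at 37 °C in 5% CO2 with 10% heat-inactivated FBS; A549 was grown in DMEM, HepG2 and MCF-7 in RPMI. Trypsinized cells were seeded at 1000-2000/well, left 24 h, then exposed 72 h to a range of concentrations. Cells were fixed with 10% TCA (1 h, 4 °C) and stained with 0.4% SRB in 1% acetic acid for 10 min. Dye was dissolved in Tris-HCl, OD read at 564 nm, and IC50 taken from %-viability dose-response curves.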

The next test concerns HepG2. In words: Cytotoxicity against human HepG2 cells after 72 hrs by SRB assay. To be noted: HepG2, 72 h. Put shortly: as §1
Another test has as its system MCF7. Nature of the test: Cytotoxicity against human MCF7 cells after 72 hrs by SRB assay. To be noted: MCF7, 72 h. Put shortly:
as §1

Take `Cc1c(-c2csc(/N=C3\SCC(=O)N3c3ccccc3)n2)c(=O)n(-c2ccccc2)n1C`: the half-inhibitory concentration (IC50) with A549 is greater than 100 µM; in the test with HepG2, 70.5 µM; with MCF7, greater than 100 µM.

On to `CCOC(=O)c1nn(-c2ccc(OC)cc2)/c(=N/c2nc(-c3c(C)n(C)n(-c4ccccc4)c3=O)cs2)s1`, for which the figures for the IC50 in the test with A549, in the test on HepG2 and with MCF7 were 13.1 µM, 12.9 µM and 15.9 µM, respectively.

As for `Cc1c(-c2csc(NC(=S)Nc3ccccc3)n2)c(=O)n(-c2ccccc2)n1C`, the concentration for half-maximal inhibition (IC50) in the test on A549 was 7.74 µM; in the test on HepG2 it was 8.35 µM; in the test on MCF7 it was 10.1 µM.

As for `CC(=O)c1nn(-c2ccc([N+](=O)[O-])cc2)/c(=N/c2nc(-c3c(C)n(C)n(-c4ccccc4)c3=O)cs2)s1`, the IC50 with A549, in the test on HepG2 and in the test with MCF7 was greater than 100 µM each time.

On to `CC(=O)c1nn(-c2ccc(Cl)cc2)/c(=N/c2nc(-c3c(C)n(C)n(-c4ccccc4)c3=O)cs2)s1`, for which the half-maximal inhibitory concentration (IC50) in the test on A549, in the test with HepG2 and in the test on MCF7 was greater than 100 µM in each case.

As to `Cc1c(-c2csc(/N=C3\S/C(=C\c4ccco4)C(=O)N3c3ccccc3)n2)c(=O)n(-c2ccccc2)n1C`, the half-inhibitory concentration (IC50) with A549 worked out at 13.7 µM; with HepG2 it was 16.6 µM; with MCF7 it was 22.4 µM.

Take `CCOC(=O)c1nn(-c2ccc(C)cc2)/c(=N/c2nc(-c3c(C)n(C)n(-c4ccccc4)c3=O)cs2)s1`: the IC50 with A549, with HepG2 and in the test on MCF7 was greater than 100 µM throughout.

With `Cc1c(-c2csc(/N=C3\S/C(=C\c4ccc(N(C)C)cc4)C(=O)N3c3ccccc3)n2)c(=O)n(-c2ccccc2)n1C`, the concentration for half-maximal inhibition (IC50) with A549, in the test on HepG2 and with MCF7 was greater than 100 µM each time.

In the case of `CC(=O)c1nn(-c2ccccc2)/c(=N/c2nc(-c3c(C)n(C)n(-c4ccccc4)c3=O)cs2)s1`, the half-maximal inhibitory concentration (IC50) with A549 is greater than 100 µM; in the test with HepG2, 67.1 µM; in the test with MCF7, greater than 100 µM.

Turning to `CCOC(=O)c1nn(-c2ccccc2)/c(=N/c2nc(-c3c(C)n(C)n(-c4ccccc4)c3=O)cs2)s1`, the IC50 in the test on A549, in the test on HepG2 and in the test with MCF7 was greater than 100 µM throughout.

Turning to `COc1ccc(/C=C2\S/C(=N\c3nc(-c4c(C)n(C)n(-c5ccccc5)c4=O)cs3)N(c3ccccc3)C2=O)cc1`, the IC50 in the test on A549 was 9.1 µM; with HepG2, 13.2 µM; in the test on MCF7 it was 26.1 µM.

For the compound `Cc1c(-c2csc(/N=c3\sc(-c4ccccc4)nn3-c3ccccc3)n2)c(=O)n(-c2ccccc2)n1C`, the IC50 with A549, in the test on HepG2 and with MCF7 was greater than 100 µM throughout.

Consider `COc1ccc(-n2nc(C(C)=O)s/c2=N\c2nc(-c3c(C)n(C)n(-c4ccccc4)c3=O)cs2)cc1`, for which the values for the IC50 in the test on A549, with HepG2 and in the test on MCF7 were 26.5 µM, 41.2 µM and 64.5 µM, respectively.

Turning to `CCOC(=O)c1nn(-c2ccc([N+](=O)[O-])cc2)/c(=N/c2nc(-c3c(C)n(C)n(-c4ccccc4)c3=O)cs2)s1`, the IC50 amounted to 8.68 µM in the test with A549, 8.11 µM in the test on HepG2 and 10 µM in the test on MCF7.

Regarding `CCOC(=O)c1nn(-c2ccc(Cl)cc2)/c(=N/c2nc(-c3c(C)n(C)n(-c4ccccc4)c3=O)cs2)s1`, the IC50 with A549, with HepG2 and in the test with MCF7 was greater than 100 µM in each case.

As for `CC(=O)c1nn(-c2ccc(C)cc2)/c(=N/c2nc(-c3c(C)n(C)n(-c4ccccc4)c3=O)cs2)s1`, the figures for the IC50 with A549, in the test on HepG2 and in the test on MCF7 were 20.7 µM, 31.7 µM and 56.8 µM, respectively.

For the compound `COc1cccc2c1C(=O)c1c(O)c3c(c(O)c1C2=O)C[C@@](O)(C(=O)CO)C[C@@H]3O[C@H]1C[C@H](N)[C@H](O)[C@H](C)O1` [DOXORUBICIN], the IC50 with A549 stood at 0.411 µM; in the test with HepG2, 0.877 µM.

Regarding `Cc1c(-c2csc(/N=C3\S/C(=C\c4ccccc4)C(=O)N3c3ccccc3)n2)c(=O)n(-c2ccccc2)n1C`, the IC50 was greater than 100 µM in the test on A549, 63.4 µM in the test with HepG2 and greater than 100 µM with MCF7.

As to `Cc1c(-c2csc(/N=C3\S/C(=C\c4ccc(Cl)cc4)C(=O)N3c3ccccc3)n2)c(=O)n(-c2ccccc2)n1C`, the IC50 in the test on A549, in the test on HepG2 and in the test with MCF7 was greater than 100 µM throughout.

With `Cc1ccc(/C=C2\S/C(=N\c3nc(-c4c(C)n(C)n(-c5ccccc5)c4=O)cs3)N(c3ccccc3)C2=O)cc1`, the IC50 with A549, with HepG2 and with MCF7 was greater than 100 µM throughout.
